Active and inactive are the calls of the source. The calls are words filed in the database; no cut-off is given here.
What was measured:
[1] = system: HL-60; test: Induction of apoptosis in human HL60 cells assessed as induction of PARP1 cleavage after 24 hrs by Western blot; assay type: functional, cell-based
Method in brief: (§1)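 About 7×10^5 exponentially growing HL-60 cells were treated at 37 °C for 6 or 24 h. Lysates in Hepes/NaCl/NP-40 buffer with protease inhibitors were cleared at 10 000g. 50 µg protein was run on 7.5% SDS-PAGE and probed with anti-PARP-1 (1:1000), with ECL detection. The 85 kDa fragment versus the 116 kDa intact band was the apoptosis marker.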

[2] = system: HL-60; test: Induction of apoptosis in human HL60 cells assessed as fold increase in caspase 8 activation at 10 uM relative to control; assay type: functional
Method in brief: (§2)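 HL-60 cells were exposed for 12 h to 1–30 µM. Lysates were made in Hepes pH 7.4/DTT/CHAPS buffer and protein was measured by Bradford. About 20 µg protein was incubated at 37 °C with DEVD-pNA (caspase-3) or IETD-pNA (caspase-8). Net A405 increase was expressed as fold over untreated control, in duplicate.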

[3] = system: HL-60; test: Induction of apoptosis in human HL60 cells assessed as morphological changes after 12 hrs by Hoechst 33258 staining based fluorescence microscopy; assay type: functional, cell-based
Method in brief: (§3)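 HL-60 cells were treated for 12 h at 10–30 µM, with 10 µM etoposide as positive control. Cells were fixed in 3% paraformaldehyde for 10 min, then stained with 10 µg/mL Hoechst 33258 for 30 min at 37 °C. Nuclei with condensed or fragmented chromatin were scored as apoptotic, counting ≥500 cells per sample, in triplicate.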

[4] = system: HL-60; test: Induction of apoptosis in human HL60 cells assessed as morphological changes at 30 uM after 12 hrs by Hoechst 33258 staining based fluorescence microscopy; assay type: functional, cell-based; method in brief: as §3
[5] = system: HL-60; test: Cytotoxicity against human HL60 cells after 72 hrs by MTT assay; assay type: functional, cell-based; conditions: HL-60, 72 h
Method in brief: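 HL-60 cells kept in RPMI-1640 with 10% heat-inactivated FBS at 37 °C and 5% CO2, resuspended in fresh medium 24 h before treatment. Cells at 1×10^4/well were exposed continuously to a concentration series for 72 h at 37 °C, with final DMSO ≤0.5%. Read-out was MTT reduction at OD 570 nm as % of DMSO control. IC50 was curve-fitted for each experiment; points were triplicates.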

[6] = system: HL-60; test: Induction of apoptosis in human HL60 cells at 30 uM after 12 hrs by Hoechst 33258 staining based fluorescence microscopy; assay type: functional; method in brief: as §3
[7] = system: HL-60; test: Induction of apoptosis in human HL60 cells assessed as cytochrome release at 10 uM by Western blot; assay type: functional, cell-based
Method in brief: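 Exponentially growing HL-60 cells were treated for 6 h. The cytosolic fraction was obtained by hypotonic sucrose-buffer swelling on ice, needle lysis, a 1000g spin, then 105 000g for 45 min at 4 °C. 50 µg cytosolic protein was run on SDS/15% PAGE and immunoblotted with anti-cytochrome c (1:250), with ECL detection.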

[8] = system: HL-60; test: Induction of apoptosis in human HL60 cells assessed as induction of DNA cleavage at 10 uM after 12 hrs by gel electrophoresis; assay type: functional, cell-based
Method in brief: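 HL-60 cells (1×10^6) were lysed in Tris pH 8.0/EDTA/0.5% SDS with RNase A for 1 h at 37 °C, then proteinase K for 2 h at 50 °C. DNA was phenol-chloroform extracted and run on 2% agarose with ethidium bromide staining. The legend gives 24 h treatment while the text gives 12 h.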

[9] = system: HL-60; test: Induction of apoptosis in human HL60 cells assessed as induction of PARP1 cleavage after 6 hrs by Western blot; assay type: functional, cell-based; method in brief: as §1
[10] = system: HL-60; test: Induction of apoptosis in human HL60 cells assessed as fold increase in caspase 3 activation at 30 uM relative to control; assay type: functional; method in brief: as §2

For `COc1ccc(-c2oc3c(C)c(O)c(C)c(O)c3c(=O)c2OC)cc1`, the Activity [1] was “Active”, the “fold change (FC)” value [2] was 3.7 and the Activity [3] was “Dose-dependent effect”. For the same molecule, the Activity [4] was “Active”, the IC50 [5] was 1.7 µM and the Activity [6] was 47.8%. For the same molecule, the Activity [7] was “Active”, the Activity [8] was “Active” and the Activity [9] was “Active”. For the same molecule, the “fold change (FC)” value [10] was 1.9.

For `COc1c(-c2ccc(O)cc2)oc2c(C)c(O)c(C)c(O)c2c1=O`, the Activity [1] was “Active”, the Activity [3] was “Dose-dependent effect” and the Activity [4] was “Active”. For the same molecule, the IC50 [5] was 7.4 µM, the Activity [6] was 26.6% and the Activity [7] was “Active”. For the same molecule, the Activity [8] was “Active”.
